Experimental data published in ChEMBL document CHEMBL1154352, “Toll-like receptor 7 selective synthetic oligoribonucleotide agonists: synthesis and structure-activity relationship studies” (J Med Chem, 2009).
Active and inactive are the calls of the source. The rule behind the calls is not given here.

Assays:
[1] = Metabolic stability in human serum assessed as full length product remaining after 10 mins by HPLC; type: ADME, cell-free; conditions: read-out: Stability
Summary of the method: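 About 0.5 A260 units compound in 1% human serum in PBS, 37 °C; aliquot taken at 10 min, analysed by anion-exchange HPLC for percent intact full-length product.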

[2] = species on record: Homo sapiens; assay: Ratio of human TLR7 activity to human TLR8 activity
Summary of the method: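 TLR7/TLR8 ratio computed from fold NF-κB (SEAP reporter) activation in HEK293 cells stably expressing human TLR7 versus TLR8, compounds at 50 μg/mL, 18 h exposure; representative of three independent experiments.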

[3] = test system: PBMC; assay: Immunomodulatory activity in human PBMC assessed as induction of IL12 at 100 ug/ml after 24 hrs; type: functional, cell-based
Summary of the method: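 Human PBMCs plated at 5 × 10^6 cells/mL; compounds dissolved in PBS added at various concentrations, 37 °C for 24 h. Supernatant cytokines/chemokines quantified with human Luminex multiplex kit.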

[4] = test system: PBMC; assay: Immunomodulatory activity in human PBMC assessed as induction of IFN-alpha at 100 ug/ml after 24 hrs
[5] = molecular target: Toll-like receptor 3 (Homo sapiens) (UniProt O15455); assay: Activation of human TLR3 expressed in HEK293 assessed as induction of NF-kappaB activity reporter gene assay; type: cell-based
Sequence of Toll-like receptor 3 (Homo sapiens) (O15455 whole entry): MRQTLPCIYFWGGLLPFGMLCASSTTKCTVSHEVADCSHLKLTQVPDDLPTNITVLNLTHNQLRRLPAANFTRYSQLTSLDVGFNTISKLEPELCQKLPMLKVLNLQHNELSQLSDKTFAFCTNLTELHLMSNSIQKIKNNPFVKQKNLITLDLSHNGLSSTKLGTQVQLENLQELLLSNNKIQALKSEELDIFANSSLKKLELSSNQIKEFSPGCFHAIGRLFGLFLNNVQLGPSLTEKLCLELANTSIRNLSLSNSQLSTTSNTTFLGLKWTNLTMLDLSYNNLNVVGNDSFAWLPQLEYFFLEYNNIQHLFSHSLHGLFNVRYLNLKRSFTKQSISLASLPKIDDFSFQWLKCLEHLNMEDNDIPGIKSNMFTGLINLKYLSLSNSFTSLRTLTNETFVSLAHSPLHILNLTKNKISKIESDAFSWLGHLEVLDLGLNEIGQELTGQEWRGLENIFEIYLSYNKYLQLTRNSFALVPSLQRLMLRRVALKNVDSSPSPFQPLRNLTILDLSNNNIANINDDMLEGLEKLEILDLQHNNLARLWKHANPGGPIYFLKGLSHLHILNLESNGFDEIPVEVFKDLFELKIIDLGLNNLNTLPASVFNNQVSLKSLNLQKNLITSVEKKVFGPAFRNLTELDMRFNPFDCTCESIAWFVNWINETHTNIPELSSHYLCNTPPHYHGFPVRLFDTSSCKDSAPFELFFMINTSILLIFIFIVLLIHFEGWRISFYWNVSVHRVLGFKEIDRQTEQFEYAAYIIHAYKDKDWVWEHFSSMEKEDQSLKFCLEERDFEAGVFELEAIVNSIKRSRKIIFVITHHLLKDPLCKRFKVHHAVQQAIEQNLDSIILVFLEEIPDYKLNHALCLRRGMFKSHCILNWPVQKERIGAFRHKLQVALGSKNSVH

[6] = test system: Splenocyte; assay: Immunomodulatory activity in C57BL/6 mouse splenocytes bearing TLR7 receptor assessed as IL12 release at 100 ug/ml after 24 hrs by ELISA; type: functional, cell-based
Summary of the method: (§1)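 C57BL/6 splenocytes in RPMI 1640 with 10% FBS, penicillin/streptomycin, 2 mM L-glutamine, plated at 5 × 10^6 cells/mL; compounds in PBS added, 37 °C for 24 h. Supernatant IL-12 and IL-6 by ELISA; representative of three independent experiments.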

[7] = test system: Splenocyte; assay: Immunomodulatory activity in C57BL/6 mouse splenocytes bearing TLR7 receptor assessed as IL6 release at 100 ug/ml after 24 hrs by ELISA; type: functional, cell-based; summary of the method: as §1
[8] = molecular target: T1, Toll-like receptor 8 (Homo sapiens) (UniProt Q9NR97); assay: Activation of human TLR8 expressed in HEK293XL assessed as fold induction of NF-kappaB activity at 50 ug/ml after 18 hrs by reporter gene assay relative to control
T1 sequence (whole entry): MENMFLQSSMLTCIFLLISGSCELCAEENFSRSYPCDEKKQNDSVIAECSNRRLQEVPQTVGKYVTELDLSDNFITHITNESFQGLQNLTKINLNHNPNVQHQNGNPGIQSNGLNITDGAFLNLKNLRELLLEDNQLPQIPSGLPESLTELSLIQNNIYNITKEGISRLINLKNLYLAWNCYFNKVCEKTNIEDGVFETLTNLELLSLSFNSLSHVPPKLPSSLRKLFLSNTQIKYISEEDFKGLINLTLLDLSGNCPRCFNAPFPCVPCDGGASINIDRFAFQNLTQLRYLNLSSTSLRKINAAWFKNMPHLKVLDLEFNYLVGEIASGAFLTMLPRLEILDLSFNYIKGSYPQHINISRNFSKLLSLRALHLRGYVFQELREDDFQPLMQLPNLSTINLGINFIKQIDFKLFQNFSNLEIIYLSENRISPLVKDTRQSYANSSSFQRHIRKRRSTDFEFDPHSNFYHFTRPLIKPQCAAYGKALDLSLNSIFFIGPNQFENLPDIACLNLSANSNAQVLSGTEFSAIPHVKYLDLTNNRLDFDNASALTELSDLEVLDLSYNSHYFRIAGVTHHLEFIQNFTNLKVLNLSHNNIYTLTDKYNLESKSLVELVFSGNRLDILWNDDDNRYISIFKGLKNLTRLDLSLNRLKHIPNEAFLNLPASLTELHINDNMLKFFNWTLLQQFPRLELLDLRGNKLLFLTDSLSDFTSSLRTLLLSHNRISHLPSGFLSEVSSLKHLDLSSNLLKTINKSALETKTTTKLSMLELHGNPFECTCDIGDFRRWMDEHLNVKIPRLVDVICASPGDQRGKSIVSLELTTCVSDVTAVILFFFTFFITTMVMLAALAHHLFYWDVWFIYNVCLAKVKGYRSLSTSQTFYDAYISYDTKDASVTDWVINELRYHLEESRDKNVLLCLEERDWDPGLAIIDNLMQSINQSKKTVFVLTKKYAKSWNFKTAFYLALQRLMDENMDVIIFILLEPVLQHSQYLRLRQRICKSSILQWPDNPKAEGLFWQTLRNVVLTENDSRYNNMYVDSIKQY
Summary of the method: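 HEK293 cells stably expressing human TLR7 or TLR8, transiently transfected with SEAP reporter plasmid; medium replaced, SIMRA compounds added, 18 h incubation. Supernatant SEAP measured by QuantiBlue; expressed as fold increase in NF-κB activity over PBS control. Tabulated data at 50 μg/mL, representative of three independent experiments.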

SMILES | remaining at 10 min [1] [%] | Ratio [2] | Activity [3] [pg/mL] | IFN-alpha [4] [pg/mL] | Activity [5] | Activity [6] | Activity [7] | fold change (FC) [8]
Nc1ccn([C@@H]2O[C@H](COP(=O)(S)O[C@H]3[C@@H](O)[C@H](n4cnc5c(N)ncnc54)O[C@@H]3COP(=O)(S)O[C@H]3[C@@H](O)[C@H](n4cnc5c(N)ncnc54)O[C@@H]3CO)[C@@H](OP(=O)(S)OC[C@H]3O[C@@H](n4ccc(=O)[nH]c4=O)[C@H](O)[C@@H]3OP(=O)(S)OC[C@H]3O[C@@H](n4ccc5c(=O)[nH]c(N)nc54)[C@H](O)[C@@H]3OP(=O)(S)OC[C@H]3O[C@@H](n4cnc5c(N)ncnc54)[C@H](O)[C@@H]3OP(=O)(S)OC[C@H]3O[C@@H](n4cnc5c(N)ncnc54)[C@H](O)[C@@H]3OP(=O)(S)OC[C@H]3O[C@@H](n4ccc5c(=O)[nH]c(N)nc54)[C@H](O)[C@@H]3OP(=O)(S)OC[C@H]3O[C@@H](n4ccc(N)nc4=O)[C@H](O)[C@@H]3OP(=O)(S)OC[C@H]3O[C@@H](n4ccc(=O)[nH]c4=O)[C@H](O)[C@@H]3OP(=O)(S)OC[C@H]3O[C@@H](n4ccc(=O)[nH]c4=O)[C@H](O)[C@@H]3OP(=O)(S)OCC(O)COP(=O)(S)O[C@H]3[C@@H](O)[C@H](n4ccc(=O)[nH]c4=O)O[C@@H]3COP(=O)(S)O[C@H]3[C@@H](O)[C@H](n4ccc(=O)[nH]c4=O)O[C@@H]3COP(=O)(S)O[C@H]3[C@@H](O)[C@H](n4ccc(N)nc4=O)O[C@@H]3COP(=O)(S)O[C@H]3[C@@H](O)[C@H](n4ccc5c(=O)[nH]c(N)nc54)O[C@@H]3COP(=O)(S)O[C@H]3[C@@H](O)[C@H](n4cnc5c(N)ncnc54)O[C@@H]3COP(=O)(S)O[C@H]3[C@@H](O)[C@H](n4cnc5c(N)ncnc54)O[C@@H]3COP(=O)(S)O[C@H]3[C@@H](O)[C@H](n4ccc5c(=O)[nH]c(N)nc54)O[C@@H]3COP(=O)(S)O[C@H]3[C@@H](O)[C@H](n4ccc(=O)[nH]c4=O)O[C@@H]3COP(=O)(S)O[C@H]3[C@@H](O)[C@H](n4ccc(N)nc4=O)O[C@@H]3COP(=O)(S)O[C@H]3[C@@H](O)[C@H](n4cnc5c(N)ncnc54)O[C@@H]3COP(=O)(S)O[C@H]3[C@@H](O)[C@H](n4cnc5c(N)ncnc54)O[C@@H]3CO)[C@H]2O)c(=O)n1 (some centres undefined) | 77 | 29.5 | 260 | 84.5 | inactive | Active | Active | 1
Nc1ccn([C@@H]2O[C@H](CO)[C@@H](OP(=O)(S)OC[C@H]3O[C@@H](n4ccc(=O)[nH]c4=O)[C@H](O)[C@@H]3OP(=O)(S)OC[C@H]3O[C@@H](n4ccc(=O)[nH]c4=O)[C@H](O)[C@@H]3OP(=O)(S)OC[C@H]3O[C@@H](n4ccc5c(=O)[nH]c(N)nc54)[C@H](O)[C@@H]3OP(=O)(S)OC[C@H]3O[C@@H](n4ccc(=O)[nH]c4=O)[C@H](O)[C@@H]3OP(=O)(S)OC[C@H]3O[C@@H](n4ccc5c(=O)[nH]c(N)nc54)[C@H](O)[C@@H]3OP(=O)(S)OC[C@H]3O[C@@H](n4cnc5c(N)ncnc54)[C@H](O)[C@@H]3OP(=O)(S)OC[C@H]3O[C@@H](n4ccc5c(=O)[nH]c(N)nc54)[C@H](O)[C@@H]3OP(=O)(S)OC[C@H]3O[C@@H](n4ccc(N)nc4=O)[C@H](O)[C@@H]3OP(=O)(S)OC[C@H]3O[C@@H](n4ccc(=O)[nH]c4=O)[C@H](O)[C@@H]3OP(=O)(S)OC[C@H]3O[C@@H](n4ccc(=O)[nH]c4=O)[C@H](O)[C@@H]3OP(=O)(S)OCC(O)COP(=O)(S)O[C@H]3[C@@H](O)[C@H](n4ccc(=O)[nH]c4=O)O[C@@H]3COP(=O)(S)O[C@H]3[C@@H](O)[C@H](n4ccc(=O)[nH]c4=O)O[C@@H]3COP(=O)(S)O[C@H]3[C@@H](O)[C@H](n4ccc(N)nc4=O)O[C@@H]3COP(=O)(S)O[C@H]3[C@@H](O)[C@H](n4ccc5c(=O)[nH]c(N)nc54)O[C@@H]3COP(=O)(S)O[C@H]3[C@@H](O)[C@H](n4cnc5c(N)ncnc54)O[C@@H]3COP(=O)(S)O[C@H]3[C@@H](O)[C@H](n4ccc5c(=O)[nH]c(N)nc54)O[C@@H]3COP(=O)(S)O[C@H]3[C@@H](O)[C@H](n4ccc(=O)[nH]c4=O)O[C@@H]3COP(=O)(S)O[C@H]3[C@@H](O)[C@H](n4ccc5c(=O)[nH]c(N)nc54)O[C@@H]3COP(=O)(S)O[C@H]3[C@@H](O)[C@H](n4ccc(=O)[nH]c4=O)O[C@@H]3COP(=O)(S)O[C@H]3[C@@H](O)[C@H](n4ccc(=O)[nH]c4=O)O[C@@H]3COP(=O)(S)O[C@H]3[C@@H](O)[C@H](n4ccc(N)nc4=O)O[C@@H]3CO)[C@H]2O)c(=O)n1 (some centres undefined) | 85 | 19.3 | 1020 | 138 | inactive | Active | Active | 1.5
Nc1ccn([C@@H]2O[C@H](COP(=O)(S)O[C@H]3[C@@H](O)[C@H](n4cnc5c(N)ncnc54)O[C@@H]3COP(=O)(S)O[C@H]3[C@@H](O)[C@H](n4ccc5c(=O)[nH]c(N)nc54)O[C@@H]3COP(=O)(S)O[C@H]3[C@@H](O)[C@H](n4ccc(=O)[nH]c4=O)O[C@@H]3COP(=O)(S)O[C@H]3[C@@H](O)[C@H](n4ccc5c(=O)[nH]c(N)nc54)O[C@@H]3COP(=O)(S)O[C@H]3[C@@H](O)[C@H](n4cnc5c(N)ncnc54)O[C@@H]3COP(=O)(S)O[C@H]3[C@@H](O)[C@H](n4cnc5c(N)ncnc54)O[C@@H]3CO)[C@@H](OP(=O)(S)OC[C@H]3O[C@@H](n4ccc5c(=O)[nH]c(N)nc54)[C@H](O)[C@@H]3OP(=O)(S)OC[C@H]3O[C@@H](n4ccc(N)nc4=O)[C@H](O)[C@@H]3OP(=O)(S)OC[C@H]3O[C@@H](n4ccc(=O)[nH]c4=O)[C@H](O)[C@@H]3OP(=O)(S)OC[C@H]3O[C@@H](n4ccc(=O)[nH]c4=O)[C@H](O)[C@@H]3OP(=O)(S)OCC(O)COP(=O)(S)O[C@H]3[C@@H](O)[C@H](n4ccc(=O)[nH]c4=O)O[C@@H]3COP(=O)(S)O[C@H]3[C@@H](O)[C@H](n4ccc(=O)[nH]c4=O)O[C@@H]3COP(=O)(S)O[C@H]3[C@@H](O)[C@H](n4ccc(N)nc4=O)O[C@@H]3COP(=O)(S)O[C@H]3[C@@H](O)[C@H](n4ccc5c(=O)[nH]c(N)nc54)O[C@@H]3COP(=O)(S)O[C@H]3[C@@H](O)[C@H](n4ccc(N)nc4=O)O[C@@H]3COP(=O)(S)O[C@H]3[C@@H](O)[C@H](n4cnc5c(N)ncnc54)O[C@@H]3COP(=O)(S)O[C@H]3[C@@H](O)[C@H](n4ccc5c(=O)[nH]c(N)nc54)O[C@@H]3COP(=O)(S)O[C@H]3[C@@H](O)[C@H](n4ccc(=O)[nH]c4=O)O[C@@H]3COP(=O)(S)O[C@H]3[C@@H](O)[C@H](n4ccc5c(=O)[nH]c(N)nc54)O[C@@H]3COP(=O)(S)O[C@H]3[C@@H](O)[C@H](n4cnc5c(N)ncnc54)O[C@@H]3COP(=O)(S)O[C@H]3[C@@H](O)[C@H](n4cnc5c(N)ncnc54)O[C@@H]3CO)[C@H]2O)c(=O)n1 (some centres undefined) | 87 | 32.3 | 352 | 204 | inactive | Active | Active | 0.7
